In ChEMBL document CHEMBL1148554, “Hydroxylated analogues of the orally active broad spectrum antifungal, Sch 51048 (1), and the discovery of posaconazole [Sch 56592; 2 or (S,S)-5]” (2006):
Values after ≈ are worked out from the molar mass of the structure shown.

What was measured:
Candida albicans = experiment: Antifungal activity against Candida albicans; type: functional
How it was run: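 Geometric mean MIC across 26–30 C. albicans strains.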

Aspergillus = experiment: Antifungal activity against Aspergillus species; type: functional
How it was run: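 Geometric mean MIC across 37 Aspergillus strains: 17 A. fumigatus, 11 A. flavus, 5 A. niger and 4 A. terreus.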

C[C@H]([C@@H](C)O)n1ncn(-c2ccc(N3CCN(c4ccc(OC[C@@H]5CO[C@@](Cn6cncn6)(c6ccc(F)cc6F)C5)cc4)CC3)cc2)c1=O
MIC (Candida albicans): < 0.006 µg/mL | MIC (Aspergillus): 0.09 µg/mL (≈ 0.131 µM)

CC[C@H]([C@@H](C)O)n1ncn(-c2ccc(N3CCN(c4ccc(OC[C@@H]5CO[C@@](Cn6cncn6)(c6ccc(F)cc6F)C5)cc4)CC3)cc2)c1=O
MIC (Candida albicans): 0.014 µg/mL (≈ 0.02 µM) | MIC (Aspergillus): < 0.077 µg/mL

C[C@H](O)[C@@H](C)n1ncn(-c2ccc(N3CCN(c4ccc(OC[C@@H]5CO[C@@](Cn6cncn6)(c6ccc(F)cc6F)C5)cc4)CC3)cc2)c1=O
MIC (Candida albicans): 0.03 µg/mL (≈ 0.0437 µM) | MIC (Aspergillus): 0.08 µg/mL (≈ 0.116 µM)

CC[C@H]([C@H](C)O)n1ncn(-c2ccc(N3CCN(c4ccc(OC[C@@H]5CO[C@@](Cn6cncn6)(c6ccc(F)cc6F)C5)cc4)CC3)cc2)c1=O
MIC (Candida albicans): 0.022 µg/mL (≈ 0.0314 µM) | MIC (Aspergillus): < 0.09 µg/mL

C[C@@H](O)[C@H](C)n1ncn(-c2ccc(N3CCN(c4ccc(OC[C@@H]5CO[C@@](Cn6cncn6)(c6ccc(F)cc6F)C5)cc4)CC3)cc2)c1=O
MIC (Candida albicans): < 0.007 µg/mL | MIC (Aspergillus): < 0.05 µg/mL

C[C@H](O)[C@H](C)n1ncn(-c2ccc(N3CCN(c4ccc(OC[C@@H]5CO[C@@](Cn6cncn6)(c6ccc(F)cc6F)C5)cc4)CC3)cc2)c1=O
MIC (Candida albicans): 0.02 µg/mL (≈ 0.0291 µM) | MIC (Aspergillus): 0.06 µg/mL (≈ 0.0874 µM)

CC[C@@H]([C@@H](C)O)n1ncn(-c2ccc(N3CCN(c4ccc(OC[C@@H]5CO[C@@](Cn6cncn6)(c6ccc(F)cc6F)C5)cc4)CC3)cc2)c1=O (mixture of isomers)
MIC (Candida albicans): 0.019 µg/mL | MIC (Aspergillus): < 0.086 µg/mL

CC[C@@H]([C@H](C)O)n1ncn(-c2ccc(N3CCN(c4ccc(OC[C@@H]5CO[C@@](Cn6cncn6)(c6ccc(F)cc6F)C5)cc4)CC3)cc2)c1=O [POSACONAZOLE]
MIC (Candida albicans): 0.018 µg/mL (≈ 0.0257 µM) | MIC (Aspergillus): < 0.048 µg/mL
